The source made the active and inactive calls. The rule behind the calls is not given here.
Columns and labels:
[1] = AUC (0 to last) in C57BL/6J mouse liver at 1 mg/kg, po by LC-MS analysis; type: ADME, organism-based; details: in vivo
How it was run: (§1)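 Healthy C57BL/6 mice were dosed once by mouth at 0.3, 1, 3, 10 or 30 mg/kg in 20% HP-β-CD, in groups of 15 per dose. Three mice per group were sacrificed at 0.5, 1, 2, 4 or 7 h, and plasma and liver compound levels were measured by LC–MS. Values were rounded to whole numbers.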

[2] = Protein binding in human plasma fraction at 5 uM after 4.5 hrs LC-MS/MS-based rapid equilibrium dialysis method; type: ADME, cell-free; details: read-out: PPB (converted)
Plasma [3] = assay: Proinflammatory activity in C57BL/6J mouse plasma assessed as IL-1beta levels at 30 mg/kg, po by multiplex assay (reference value: 60 pg/ml); type: functional
[4] = target: T1, TLR7 and TLR8 (Homo sapiens) (UniProt Q9NYK1+Q9NR97); assay: Agonist activity at TLR7/8 in human PBMCs co-cultured with primary human hepatocytes infected with HBV genotype C for 12 days assessed as increase in IL-12p70 levels up to 5 uM measured after 42 days
Cynomolgus monkey [5] = assay: Activation of monocytes in cynomolgus monkey plasma assessed as upregulation of IL1Ra levels at 30 mg/kg, po after 24 hrs by Luminex assay (reference value: 320 pg/ml); type: functional, Macaca fascicularis
Liver [6] = assay: Proinflammatory activity in C57BL/6J mouse liver assessed as IL-6 levels at 3 mg/kg, po by multiplex assay (reference value: 10 pg/g); type: functional
Cynomolgus monkey [7] = assay: Activation of monocytes in cynomolgus monkey plasma assessed as upregulation of MCP1 levels at 9 mg/kg, po after 24 hrs by Luminex assay (reference value: 385 pg/ml); type: functional, Macaca fascicularis
[8] = Intrinsic clearance in cynomolgus monkey liver microsomes assessed per mg protein at 1 uM up to 60 mins; type: ADME, Macaca fascicularis, microsome; details: read-out: CLH
How it was run: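 Cynomolgus monkey liver microsomes at 1 mg/mL microsomal protein, incubated at 37 °C with 1 μM test compound. Serial samples taken at intervals up to 60 min and analysed for remaining compound concentration to derive intrinsic clearance, expressed as (μL/min)/mg protein and rounded to the nearest whole number.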

[9] = Inhibition of CYP450 (unknown origin); type: ADME; details: human
Cytochrome P450 2D6 = Cytochrome P450 2D6 (Homo sapiens, UniProt P10635); assay: Inhibition of CYP2D6 (unknown origin); type: ADME
Cytochrome P450 2D6, sequence (P10635 whole entry): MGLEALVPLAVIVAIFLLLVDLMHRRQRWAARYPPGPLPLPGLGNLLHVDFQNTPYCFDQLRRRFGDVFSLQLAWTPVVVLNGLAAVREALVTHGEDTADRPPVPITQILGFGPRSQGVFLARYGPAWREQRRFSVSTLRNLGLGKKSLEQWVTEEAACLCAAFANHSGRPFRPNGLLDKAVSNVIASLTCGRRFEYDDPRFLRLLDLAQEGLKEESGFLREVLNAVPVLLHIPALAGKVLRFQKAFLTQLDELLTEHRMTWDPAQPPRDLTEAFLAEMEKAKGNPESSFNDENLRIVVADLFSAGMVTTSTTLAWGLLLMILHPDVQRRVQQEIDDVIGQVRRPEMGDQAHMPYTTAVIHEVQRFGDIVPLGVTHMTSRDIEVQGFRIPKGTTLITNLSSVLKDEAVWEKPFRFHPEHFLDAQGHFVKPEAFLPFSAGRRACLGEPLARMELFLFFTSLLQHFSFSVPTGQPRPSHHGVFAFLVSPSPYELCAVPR

[10] = Stability in rat hepatocytes assessed compound turnover at 1 uM after 60 mins; type: ADME, cell-based, Hepatocyte; details: read-out: Drug metabolism
Cynomolgus monkey [11] = assay: Effect on cytokine profile in cynomolgus monkey plasma assessed as IP10 levels at 3 mg/kg, po after 24 hrs by Luminex assay (reference value: 18.5 pg/ml); type: functional, Macaca fascicularis
How it was run: (§2)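 Healthy cynomolgus monkeys given single oral doses of 1, 3, 9 and 30 mg/kg, with a 2-week wash-out planned between doses. Systemic cytokine levels in plasma were sampled at 0.5, 1, 2, 4, 9 and 24 h postdose.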

Cynomolgus monkey [12] = assay: Proinflammatory activity in cynomolgus monkey plasma assessed as IL-6 levels at 9 mg/kg, po after 24 hrs by Luminex assay (reference value: 80 pg/ml); type: functional, Macaca fascicularis
[13] = Hepatic extraction ratio in Sprague-Dawley rat hepatocytes; type: ADME, cell-based, Hepatocyte; details: in vivo, in the assay text read “in Sprague-Dawley rat” for “in Sprague-Dawley rat hepatocytes”, read-out: ERH
How it was run: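 Male Sprague-Dawley rats given 10 mg/kg po as a solution; compound measured in portal vein and systemic circulation to derive the hepatic extraction ratio.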

Plasma [14] = assay: Proinflammatory activity in C57BL/6J mouse plasma assessed as TNFalpha levels at 10 mg/kg, po by multiplex assay (reference value: 70 pg/ml); type: functional
[15] = target: T1, TLR7 and TLR8 (Homo sapiens); assay: Agonist activity at TLR7/8 in human PBMCs co-cultured with primary human hepatocytes infected with HBV genotype C for 12 days assessed as increase in MCP1 levels up to 5 uM measured after 42 days
[16] = AUC (0 to last) in cynomolgus monkey plasma at 9 mg/kg, po by LC-MS analysis; type: ADME, organism-based, Macaca fascicularis; parameters: dose 9 mg/kg, route oral, time 0 - last
How it was run: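 Healthy cynomolgus monkeys received single oral doses of 1, 3, 9 and 30 mg/kg, with a 2-week wash-out between doses. Systemic compound concentrations were measured by LC–MS at 0.25, 0.5, 1, 2, 4, 8 and 24 h postdose.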

Cynomolgus monkey [17] = assay: Proinflammatory activity in cynomolgus monkey plasma assessed as IL-6 levels at 30 mg/kg, po after 24 hrs by Luminex assay (reference value: 80 pg/ml); type: functional, Macaca fascicularis
Cynomolgus monkey [18] = assay: Induction of ISG response in cynomolgus monkey plasma assessed as upregulation of Mx1 mRNA expression at 30 mg/kg, po after 24 hrs by Fluidigm RT-qPCR analysis (reference value: 1); type: functional, Macaca fascicularis
How it was run: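 Cynomolgus monkeys, single oral doses of 1, 3, 9 and 30 mg/kg with a planned 2-week wash-out between doses. Systemic ISG (ISG15, Mx1, OAS1) mRNA was measured by Fluidigm RT-qPCR at 1, 2, 4, 8 and 24 h postdose.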

Plasma [19] = assay: Proinflammatory activity in C57BL/6J mouse plasma assessed as IL-6 levels at 10 mg/kg, po by multiplex assay (reference value: 505 pg/ml); type: functional
[20] = Stability in dog hepatocytes assessed compound turnover at 1 uM after 60 mins; type: ADME, cell-based, Canis lupus familiaris, Hepatocyte; details: read-out: Drug metabolism
Plasma [21] = assay: Proinflammatory activity in C57BL/6J mouse plasma assessed as IL-6 levels at 0.3 mg/kg, po by multiplex assay (reference value: 505 pg/ml); type: functional
[22] = target: Alpha-1A adrenergic receptor; assay: Inhibition of alpha-1A adrenergic receptor (unknown origin)
Cynomolgus monkey [23] = assay: Toxicity in cynomolgus monkey assessed as change in body temperature up to 30 mg/kg, po; type: organism-based, Macaca fascicularis; details: in vivo
[24] = AUC (0 to last) in C57BL/6J mouse liver at 3 mg/kg, po by LC-MS analysis; type: ADME, organism-based; details: in vivo; how it was run: as §1
[25] = Absolute bioavailability in cynomolgus monkey at 1 to 30 mg/kg; type: ADME, organism-based, Macaca fascicularis; details: in vivo
Cynomolgus monkey [26] = assay: Induction of G-CSF in cynomolgus monkey plasma at 3 mg/kg, po after 24 hrs by Luminex assay (reference value: 85 pg/ml); type: functional, organism-based; details: Macaca fascicularis; how it was run: as §2
Liver [27] = assay: Effect on cytokine profile in C57BL/6J mouse liver assessed as IL-12p70 levels at 3 mg/kg, po by multiplex assay (reference value: 5 pg/g); type: functional, organism-based
How it was run: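 Single oral gavage in 20% HP-β-CD to healthy C57BL/6 mice, groups of 15 at 0.3, 1, 3, 10 or 30 mg/kg. Three mice per group sacrificed at 0.5, 1, 2, 4 or 7 h. Plasma and liver cytokines by multiplex, maximum level reported, rounded to nearest multiple of 5.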

Cynomolgus monkey [28] = assay: Activation of monocytes in cynomolgus monkey plasma assessed as upregulation of MIP1 levels at 1 mg/kg, po after 24 hrs by Luminex assay (reference value: 37 pg/ml); type: functional, Macaca fascicularis
[29] = target: T1, TLR7 and TLR8 (Homo sapiens); assay: Agonist activity at TLR7/8 in human PBMCs co-cultured with primary human hepatocytes infected with HBV genotype C for 12 days assessed as increase in IL-10 levels up to 5 uM measured after 42 days

## CCC[C@@H](CCO)Nc1nc(N)nc2c(F)cccc12
[1]
  AUClast: 148 ng·h/g
[2]
  fraction unbound at 4.5 h, 5 µM: 0.34
Plasma [3]
  Activity: 70 pg/mL
[4]
  Activity: Active
Cynomolgus monkey [5]
  Activity: 2970 pg/mL
Liver [6]
  Activity: 3225 pg/g
Cynomolgus monkey [7]
  Activity: 8890 pg/mL
[8]
  microsomal CLint at 1 µM: 16 µL/min/mg
[9]
  inhibition (INH): Not Active
Cytochrome P450 2D6
  IC50: 5.7 µM
[10]
  metabolised at 1 h, 1 µM: 96%
Cynomolgus monkey [11]
  Activity: 1490 pg/mL
Cynomolgus monkey [12]
  Activity: 2265 pg/mL
[13]
  hepatic extraction ratio: 0.74
Plasma [14]
  Activity: >10000 pg/mL
[15]
  Activity: Active
[16]
  AUC(0-t): 4050 ng·h/mL
Cynomolgus monkey [17]
  Activity: 5285 pg/mL
Cynomolgus monkey [18]
  fold change (FC): 65
Plasma [19]
  Activity: >10000 pg/mL
[20]
  metabolised at 1 h, 1 µM: 77%
Plasma [21]
  Activity: 480 pg/mL
[22]
  IC50: > 10 µM
Cynomolgus monkey [23]
  Activity: Non-Toxic
[24]
  AUClast: 362 ng·h/g
[25]
  bioavailability: < 11%
Cynomolgus monkey [26]
  Activity: Below limit of detection
Liver [27]
  Activity: Below limit of detection
Cynomolgus monkey [28]
  Activity: 44 pg/mL
[29]
  Activity: Active

Source: ChEMBL document CHEMBL4130635, “2,4-Diaminoquinazolines as Dual Toll-like Receptor (TLR) 7/8 Modulators for the Treatment of Hepatitis B Virus” (J Med Chem, 2018)
